Drawing on ChEMBL document CHEMBL4665866, “Generation, optimization and characterization of novel anti-prion compounds” (Bioorg Med Chem, 2020), this text covers Activity and IC50 for 40 molecules.

What all share (type): cell-based
The test system of experiment [1] is N2a. Kind of experiment: Anti-prion activity against Scrapie prion protein in mouse N2a-FK cells assessed as residual activity at 10 uM after 48 hrs by immunoblotting analysis relative to control. The gist of the method: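 FK-1-infected N2a cells were seeded overnight at 37 °C, then exposed to 10 µM compound for 48 h. Lysates were treated with 20 μg/mL proteinase K at 37 °C for 30 min, then 15% SDS-PAGE and western blot for PrP^Sc. PrP^Sc ratio is % of solvent-treated control (100%), Tukey-Kramer comparison, mean ± SD.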

Experiment [2] in a line: Anti-prion activity against 22L prion protein in mouse N2a cells by Western blotting analysis.
Experiment [3] can be described thus: Anti-prion activity against RML prion protein in mouse N2a cells by Western blotting analysis.
Experiment [4] is described as follows: Anti-prion activity against Scrapie prion protein in mouse N2a-FK cells after 48 hrs by immunoblotting analysis. In short, it runs like this:
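N2a cells persistently infected with FK-1 prion strain, seeded overnight at 37 °C, then exposed to compound at 1, 5 and 10 µM for 48 h. Lysates digested with 20 μg/mL proteinase K at 37 °C for 30 min, run on 15% SDS-PAGE, and western blotted. PrP^Sc band intensity was plotted against concentration and fitted to a Boltzmann sigmoid for IC50. Mean ± SD from at least three experiments.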

In the case of `COc1ccc(C#C[C@]2(O)CCCC[C@@H]2NCc2ccccc2)cc1` (racemic), in experiment [1], the Activity was 75.7%.

`Cc1ccc(C#C[C@]2(O)CCCC[C@@H]2NCC2CCCCC2)cc1` (racemic): the Activity in experiment [1] turned out to be 75.2%.

Turning to `OC1(C#Cc2ccccc2)CCCCC1NCc1ccccc1` (racemic), the IC50 came to 8.25 µM in experiment [2] and 3.21 µM in experiment [3]. For the same molecule, the Activity in experiment [1] turned out to be 85.8%.

In the case of `COC(=O)c1cccc(C#C[C@]2(O)CCCC[C@@H]2NCc2ccccc2)c1` (racemic), the Activity in experiment [1] amounted to 83.7%.

As to `O[C@@]1(C#Cc2ccccc2)CCCC[C@@H]1NCc1ccccc1F` (mixture of isomers), the Activity in experiment [1] was determined as 68.6%.

As to `O[C@@]1(C#Cc2ccc(F)cc2)CCCC[C@@H]1NCC1CCCCC1` (racemic), in experiment [4], the IC50 amounted to 5.6 µM. Further, the Activity in experiment [1] worked out at 35.5%.

On to `COC(=O)c1ccc(C#C[C@]2(O)CCCC[C@@H]2NCc2ccccc2)cc1` (racemic), for which the Activity in experiment [1] came out at 84.8%.

`O[C@@]1(C#Cc2ccccc2)CCCCC[C@@H]1NCc1ccccc1` (racemic): the Activity in experiment [1] stood at 75.7%.

Consider `Cc1cccc(CN[C@H]2CCCC[C@@]2(O)C#Cc2ccccc2)c1`, for which, in experiment [1], the Activity was found to be 84.8%.

Take `Cc1ccc(CN[C@H]2CCCC[C@@]2(O)C#Cc2ccccc2)cc1` (racemic): the Activity in experiment [1] was 75.5%.

`O[C@@]1(C#Cc2ccc(F)cc2)CCCC[C@@H]1NCc1ccccc1` (racemic): in experiment [1], the Activity came to 95.1%.

With `O[C@@]1(C#Cc2ccccc2)CCCC[C@@H]1NCc1ccco1` (racemic), the Activity in experiment [1] was 103%.

Take `O[C@@]1(C#Cc2ccccc2)CCCC[C@@H]1NCc1ccncc1` (racemic): the Activity in experiment [1] was determined as 102%.

Regarding `N[C@H]1CCCC[C@@]1(O)CCc1ccccc1` (racemic), the Activity in experiment [1] came to 88%.

`O=S(=O)(N[C@H]1CCCC[C@@]1(O)CCc1ccccc1)c1ccccc1` (racemic): the Activity in experiment [1] was 112%.

For `CCOC(=O)CN(Cc1ccccc1)[C@H]1CCCC[C@@]1(O)C#Cc1ccccc1` (racemic), in experiment [1], the Activity amounted to 76.1%.

`O[C@@]1(C#Cc2ccccc2)CCCC[C@@H]1N1CC[C@@H]2CCCC[C@H]2C1` (racemic): in experiment [1], the Activity worked out at 66.7%.

As for `O[C@@]1(C#Cc2ccccc2)CCCC[C@@H]1NCc1ccccc1Cl` (racemic), the Activity in experiment [1] was 96.1%.

Consider `OC(C#Cc1ccccc1)CNCc1ccccc1` (centres undefined), for which the Activity in experiment [1] was 120%.

`C(#C[C@@]12CCCC[C@@H]1N2Cc1ccccc1)c1ccccc1` (mixture of isomers): the Activity in experiment [1] was 96.7%.

For `O[C@@]1(C#Cc2cccc(F)c2)CCCC[C@@H]1NCc1ccccc1` (racemic), in experiment [1], the Activity stood at 74.5%.

With `O[C@@]1(C#Cc2ccccc2)CCCC[C@@H]1NCc1cccc(F)c1` (racemic), the Activity in experiment [1] was 61.2%.

With `O[C@@]1(C#Cc2ccccc2)CCCC[C@@H]1NCc1cccnc1` (racemic), the Activity in experiment [1] stood at 63.4%.

In the case of `COC(=O)c1ccccc1C#C[C@]1(O)CCCC[C@@H]1NCc1ccccc1` (racemic), in experiment [1], the Activity stood at 103%.

Regarding `O[C@@]1(C#Cc2ccccc2F)CCCC[C@@H]1NCc1ccccc1` (racemic), the Activity in experiment [1] worked out at 80.7%.

In the case of `O[C@@]1(C#Cc2ccccc2)CCCC[C@@H]1N1CCc2ccccc2C1` (racemic), in experiment [1], the Activity was determined as 86%.

On to `O[C@@]1(C#Cc2ccccc2)CCCC[C@@H]1NCc1ccccc1`, for which the Activity in experiment [1] worked out at 100%.

On to `O[C@@]1(C#Cc2ccccc2)CCCC[C@@H]1NCC1CCCC1` (racemic), for which the Activity in experiment [1] was determined as 54.8%.

As to `COc1ccc(CN[C@H]2CCCC[C@@]2(O)C#Cc2ccccc2)cc1` (racemic), in experiment [1], the Activity amounted to 83.3%.

For the molecule `O[C@@]1(/C=C/c2ccccc2)CCCC[C@@H]1NCc1ccccc1`, the Activity in experiment [1] is 81.6%.

Consider `O[C@@]1(C#Cc2ccc(Cl)cc2)CCCC[C@@H]1NCc1ccccc1` (racemic), for which the Activity in experiment [1] stood at 77.5%.

For the molecule `CC(C)(C)OC(=O)N1CC[C@@](O)(C#Cc2ccccc2)[C@@H](NCc2ccccc2)C1` (racemic), in experiment [1], the Activity came to 108%.

Turning to `O[C@@]1(C#Cc2ccccc2)CCCC[C@@H]1NCc1ccc(F)cc1` (racemic), in experiment [1], the Activity turned out to be 58.8%.

As for `O=C1O[C@@]2(C#Cc3ccccc3)CCCC[C@@H]2N1Cc1ccccc1`, the Activity in experiment [1] was 68.4%.

As for `O[C@@]1(C#Cc2ccccc2)CCOC[C@@H]1NCc1ccccc1` (racemic), in experiment [1], the Activity worked out at 85.2%.

For `O=C(N[C@H]1CCCC[C@@]1(O)CCc1ccccc1)c1ccccc1` (racemic), the Activity in experiment [1] worked out at 126%.

Regarding `OC1(CN[C@H]2CCCC[C@@]2(O)C#Cc2ccccc2)CCCCC1` (racemic), the Activity in experiment [1] amounted to 77.5%.

In experiment [4], `O[C@@]1(C#Cc2ccccc2)CCCC[C@@H]1NCC1CCCCC1` (racemic) displayed an IC50 of 4.7 µM. Besides, the Activity in experiment [1] is 32.7%.

Regarding `O[C@@]1(C#Cc2ccccc2)CCCC[C@@H]1NCc1ccccn1` (racemic), in experiment [1], the Activity was determined as 116%.

With `Cc1cccc(C#C[C@]2(O)CCCC[C@@H]2NCc2ccccc2)c1`, in experiment [1], the Activity stood at 93.7%.
